# Assay results as given in ChEMBL document CHEMBL1155297, “Synthesis, antimicrobial and antioxidant activities of substituted pyrazoles, isoxazoles, pyrimidine and thioxopyrimidine derivatives” (2009).
# Tests used:
# Assay type in all cases: functional
# [1] = tested on: Staphylococcus aureus; test: Antibacterial activity against Staphylococcus aureus NCIM 5021 at 100 ug/disk after 24 hrs by agar disk diffusion method; conditions: NCIM 5021, 24 h, read-out: IZ
# Summary of the method: (§1)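 Agar disc diffusion on nutrient agar plates pre-inoculated with each bacterium. Sterile 6 mm filter-paper discs were moistened with compound in DMSO at the stated per-disc amount. Plates were incubated at 37 °C, and the growth-inhibition zone diameter was read after 24 h. Each determination was run in triplicate, and the mean of three independent readings is reported.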
# [2] = tested on: Staphylococcus aureus; test: Antibacterial activity against Staphylococcus aureus NCIM 5021 at 200 ug/disk after 24 hrs by agar disk diffusion method; conditions: NCIM 5021, 24 h, read-out: IZ; summary of the method: as §1
# [3] = tested on: Bacillus subtilis; test: Antibacterial activity against Bacillus subtilis NCIM 2063 at 100 ug/disk after 24 hrs by agar disk diffusion method; conditions: NCIM 2063, 24 h, read-out: IZ; summary of the method: as §1
# [4] = tested on: Bacillus subtilis; test: Antibacterial activity against Bacillus subtilis NCIM 2063 at 200 ug/disk after 24 hrs by agar disk diffusion method; conditions: NCIM 2063, 24 h, read-out: IZ; summary of the method: as §1
# [5] = tested on: Klebsiella pneumoniae; test: Antibacterial activity against Klebsiella pneumoniae NCIM 2957 at 100 ug/disk after 24 hrs by agar disk diffusion method; conditions: NCIM 2957, 24 h, read-out: IZ; summary of the method: as §1
# [6] = tested on: Klebsiella pneumoniae; test: Antibacterial activity against Klebsiella pneumoniae NCIM 2957 at 200 ug/disk after 24 hrs by agar disk diffusion method; conditions: NCIM 2957, 24 h, read-out: IZ; summary of the method: as §1
# [7] = tested on: Proteus vulgaris; test: Antibacterial activity against Proteus vulgaris NCIM 2027 at 100 ug/disk after 24 hrs by agar disk diffusion method; conditions: NCIM 2027, 24 h, read-out: IZ; summary of the method: as §1
# [8] = tested on: Proteus vulgaris; test: Antibacterial activity against Proteus vulgaris NCIM 2027 at 200 ug/disk after 24 hrs by agar disk diffusion method; conditions: NCIM 2027, 24 h, read-out: IZ; summary of the method: as §1
# [9] = tested on: Fusarium solani; test: Antifungal activity against Fusarium solani NCIM 1330 at 100 ug/disk after 48 hrs by agar disk diffusion method; conditions: NCIM 1330, 48 h, read-out: IZ
# Summary of the method: (§2)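 Fungal disc diffusion on nutrient agar plates pre-inoculated with each fungus. 6 mm sterile paper discs carried the compound in DMSO at the stated amount per disc. Plates were held at 37 °C, and inhibition-zone diameter was measured after 48 h. Values are the mean of three independent triplicate readings.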
# [10] = tested on: Fusarium solani; test: Antifungal activity against Fusarium solani NCIM 1330 at 200 ug/disk after 48 hrs by agar disk diffusion method; conditions: NCIM 1330, 48 h, read-out: IZ; summary of the method: as §2
# [11] = tested on: Curvularia lunata; test: Antifungal activity against Curvularia lunata NCIM 716 at 100 ug/disk after 48 hrs by agar disk diffusion method; conditions: NCIM 716, 48 h, read-out: IZ; summary of the method: as §2
# [12] = tested on: Curvularia lunata; test: Antifungal activity against Curvularia lunata NCIM 716 at 200 ug/disk after 48 hrs by agar disk diffusion method; conditions: NCIM 716, 48 h, read-out: IZ; summary of the method: as §2
# [13] = tested on: Aspergillus niger; test: Antifungal activity against Aspergillus niger NCIM 596 at 100 ug/disk after 48 hrs by agar disk diffusion method; conditions: NCIM 596, 48 h, read-out: IZ; summary of the method: as §2
# [14] = tested on: Aspergillus niger; test: Antifungal activity against Aspergillus niger NCIM 596 at 200 ug/disk after 48 hrs by agar disk diffusion method; conditions: NCIM 596, 48 h, read-out: IZ; summary of the method: as §2
# [15] = tested on: Radical scavenging activity; test: Antioxidant activity assessed as DPPH free radical scavenging activity at 100 uM after 20 mins
# Summary of the method: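 DPPH scavenging: compound solutions were added to DPPH in dioxane/ethanol and kept at ambient temperature for 20 min. Absorbance was read at 517 nm. The test–control difference was expressed as percent DPPH radical scavenging.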
# [16] = Antioxidant activity assessed as nitric oxide production at 100 uM after 120 mins by Griess reagent method
# Summary of the method: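 Nitric oxide assay with Griess read-out. At intervals, 0.5 ml of incubation solution was mixed with 0.5 ml Griess reagent (1% sulfanilamide, 0.1% N-naphthylethylenediamine dihydrochloride, 2% o-phosphoric acid in water). The control received an equal amount of solvent and was handled identically.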
SMILES,zone of inhibition at 100 µg/disc [1] [mm],zone of inhibition at 200 µg/disc [2] [mm],zone of inhibition at 100 µg/disc [3] [mm],zone of inhibition at 200 µg/disc [4] [mm],zone of inhibition at 100 µg/disc [5] [mm],zone of inhibition at 200 µg/disc [6] [mm],zone of inhibition at 100 µg/disc [7] [mm],zone of inhibition at 200 µg/disc [8] [mm],zone of inhibition at 100 µg/disc [9] [mm],zone of inhibition at 200 µg/disc [10] [mm],zone of inhibition at 100 µg/disc [11] [mm],zone of inhibition at 200 µg/disc [12] [mm],zone of inhibition at 100 µg/disc [13] [mm],zone of inhibition at 200 µg/disc [14] [mm],inhibition [15] [%],inhibition [16] [%]
NC1=NN=C(N)C1C(CC(=O)c1ccccc1)C(=O)c1ccccc1 (centres undefined),27,30,29,31,27,29,23,26,31,33,30,32,29,30,73.7,71.7
Cc1ccc(S(=O)(=O)CC(C2C(N)=NC(=O)N=C2N)S(=O)(=O)c2ccc(C)cc2)cc1 (centres undefined),21,23,22,24,17,19,16,18,13,16,16,18,11,15,28.1,27.9
Cc1ccc(S(=O)(=O)CC(C2C(=N)N(C)C(=O)N(C)C2=N)S(=O)(=O)c2ccc(C)cc2)cc1 (centres undefined),11,13,12,14,9,11,8,10,11,14,13,16,10,13,24.8,24.6
Cc1ccc(C(=O)CC(C(=O)c2ccc(C)cc2)C2C(N)=NC(=O)N=C2N)cc1 (centres undefined),12,15,11,12,10,12,13,14,14,18,15,17,13,15,28.6,27.2
CN1C(=N)C(C(CC(=O)c2ccccc2)C(=O)c2ccccc2)C(=N)N(C)C1=O (centres undefined),10,13,9,11,7,9,6,8,11,13,13,15,12,16,23.8,22.6
N=C1ON=C(N)C1C(CS(=O)(=O)c1ccccc1)S(=O)(=O)c1ccccc1 (centres undefined),29,31,30,32,26,29,26,28,31,34,29,32,28,31,85.8,84.9
CN1C(=N)C(C(CS(=O)(=O)c2ccc(Cl)cc2)S(=O)(=O)c2ccc(Cl)cc2)C(=N)N(C)C1=O (centres undefined),16,18,15,17,12,14,11,13,16,19,17,21,15,17,31.6,30.2
Cc1ccc(C(=O)CC(C(=O)c2ccc(C)cc2)C2C(N)=NN=C2N)cc1 (centres undefined),25,28,27,29,25,27,24,26,32,35,31,33,30,31,66.5,68.2
NC1=NC(=O)N=C(N)C1C(CC(=O)c1ccc(Cl)cc1)C(=O)c1ccc(Cl)cc1 (centres undefined),13,15,12,14,11,13,10,12,17,19,14,18,16,20,41,39.4
